According to ChEMBL document CHEMBL1126771, “Application of a conformationally restricted Phe-Leu dipeptide mimetic to the design of a combined inhibitor of angiotensin I-converting enzyme and neutral endopeptidase 24.11” (J Med Chem, 1993):

Tests used:
[1] = target: T1, Angiotensin-converting enzyme (Oryctolagus cuniculus, UniProt P12822); test: Binding affinity of compound against rabbit lung angiotensin I-converting enzyme (ACE) was determined
T1 sequence (P12822 whole entry): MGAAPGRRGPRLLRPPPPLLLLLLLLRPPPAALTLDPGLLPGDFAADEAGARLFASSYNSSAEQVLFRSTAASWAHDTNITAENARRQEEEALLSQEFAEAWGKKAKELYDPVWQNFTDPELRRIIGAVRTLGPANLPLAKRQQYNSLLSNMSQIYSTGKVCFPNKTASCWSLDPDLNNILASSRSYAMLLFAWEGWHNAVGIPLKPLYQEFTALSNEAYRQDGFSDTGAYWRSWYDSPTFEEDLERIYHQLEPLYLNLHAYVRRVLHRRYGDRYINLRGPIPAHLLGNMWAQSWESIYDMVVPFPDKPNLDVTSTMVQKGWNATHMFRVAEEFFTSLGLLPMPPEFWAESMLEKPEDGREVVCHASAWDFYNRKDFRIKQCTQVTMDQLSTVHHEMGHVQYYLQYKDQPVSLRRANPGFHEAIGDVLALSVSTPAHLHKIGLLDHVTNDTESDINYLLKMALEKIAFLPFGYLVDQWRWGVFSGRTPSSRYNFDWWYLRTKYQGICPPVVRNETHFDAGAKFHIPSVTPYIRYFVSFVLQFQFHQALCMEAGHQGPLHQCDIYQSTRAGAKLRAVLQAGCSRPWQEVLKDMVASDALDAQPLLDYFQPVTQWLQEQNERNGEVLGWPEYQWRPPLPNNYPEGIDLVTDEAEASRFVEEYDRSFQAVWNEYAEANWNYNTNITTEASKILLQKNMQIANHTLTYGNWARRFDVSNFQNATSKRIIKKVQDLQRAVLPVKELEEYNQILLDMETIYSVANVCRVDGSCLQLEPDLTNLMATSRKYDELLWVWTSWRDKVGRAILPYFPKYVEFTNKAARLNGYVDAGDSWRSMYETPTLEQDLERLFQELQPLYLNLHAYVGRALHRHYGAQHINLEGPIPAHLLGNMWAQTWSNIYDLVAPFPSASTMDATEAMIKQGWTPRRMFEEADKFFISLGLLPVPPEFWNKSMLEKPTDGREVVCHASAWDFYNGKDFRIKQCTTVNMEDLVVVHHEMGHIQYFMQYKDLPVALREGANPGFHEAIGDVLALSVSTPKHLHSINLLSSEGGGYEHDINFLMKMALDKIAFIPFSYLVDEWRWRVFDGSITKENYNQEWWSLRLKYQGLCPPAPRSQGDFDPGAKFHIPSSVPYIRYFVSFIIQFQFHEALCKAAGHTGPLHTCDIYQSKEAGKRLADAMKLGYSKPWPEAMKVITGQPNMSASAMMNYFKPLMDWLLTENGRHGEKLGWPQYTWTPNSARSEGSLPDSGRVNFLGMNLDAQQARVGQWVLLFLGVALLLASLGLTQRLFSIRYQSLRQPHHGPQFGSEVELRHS
Procedure, shortened: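 Rabbit lung ACE. Spectrophotometric assay with recrystallized (furylacryloyl)phenylalanyl-glycylglycine as substrate; colored contaminants removed beforehand. Thiol content of inhibitor solutions checked with Ellman's reagent just before testing.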

[2] = target: T2, Neprilysin (Rattus norvegicus, UniProt P07861); test: Binding affinity of compound against rat kidney neutral endopeptidase (NEP) was determined
T2 sequence (P07861 whole entry): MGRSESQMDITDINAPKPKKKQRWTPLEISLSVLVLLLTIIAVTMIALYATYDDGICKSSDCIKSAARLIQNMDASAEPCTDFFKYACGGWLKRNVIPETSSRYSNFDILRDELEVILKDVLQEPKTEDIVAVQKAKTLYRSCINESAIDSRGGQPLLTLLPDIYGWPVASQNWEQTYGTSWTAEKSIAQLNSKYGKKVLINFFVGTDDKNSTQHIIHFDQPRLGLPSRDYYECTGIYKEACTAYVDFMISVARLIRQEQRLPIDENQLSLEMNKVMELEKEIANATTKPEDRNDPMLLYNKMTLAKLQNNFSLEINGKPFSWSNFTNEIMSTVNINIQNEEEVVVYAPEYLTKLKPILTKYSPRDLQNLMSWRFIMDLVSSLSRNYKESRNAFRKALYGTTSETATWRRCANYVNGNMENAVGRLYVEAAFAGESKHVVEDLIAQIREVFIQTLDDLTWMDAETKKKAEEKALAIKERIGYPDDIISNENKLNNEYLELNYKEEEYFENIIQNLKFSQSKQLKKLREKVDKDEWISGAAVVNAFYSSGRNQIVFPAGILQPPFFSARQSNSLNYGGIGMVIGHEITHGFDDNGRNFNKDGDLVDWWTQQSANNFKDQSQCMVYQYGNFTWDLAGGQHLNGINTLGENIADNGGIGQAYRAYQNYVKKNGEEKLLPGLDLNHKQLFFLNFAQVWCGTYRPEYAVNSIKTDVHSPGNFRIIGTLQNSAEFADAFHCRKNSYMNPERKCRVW
Procedure, shortened: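 Rat kidney NEP. Fluorogenic assay using dansyl-D-Ala-Gly-(p-nitro)Phe-Gly-OH as substrate. Inhibitor solutions assayed for thiol content with Ellman's reagent immediately prior to testing.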

Compound	Ki [1] [nM]	Ki [2] [nM]
O=C(NC1Cc2ccccc2C2CCC[C@H](C(=O)O)N2C1=O)C(S)Cc1ccccc1 (stereo in doubt)	0.11	0.08
O=C(O)[C@H]1CCCC2c3ccccc3C[C@@H](CS)C(=O)N21 (stereo in doubt; 3)	2	> 300
O=C(CS)N[C@@H]1Cc2ccccc2C2CCC[C@H](C(=O)O)N2C1=O (some centres not stated)	2	5
O=C(NC1Cc2ccccc2C2CCC[C@H](C(=O)O)N2C1=O)C(S)Cc1ccccc1 (stereo in doubt; 11b)	4.5	0.07
O=C(O)[C@H](CCc1ccccc1)N[C@@H]1Cc2ccccc2C2CCC[C@H](C(=O)O)N2C1=O (some centres not stated)	0.004	> 10000
O=C(O)[C@H]1CCCC2c3ccccc3C[C@@H](CS)C(=O)N21 (stereo in doubt; 4)	> 7	45
